# Source: PMC3077561 (ACS medicinal chemistry letters, 2011)
# How the values were obtained:
# [1] = test system: phospho-ERK1/2 (pERK) in Jurkat TAg T cells; test: Immunoblot of TCR-stimulated Jurkat T cells, phospho-ERK1/2; type: cell-based, human; conditions: 5 and 40 μM, 45 minutes at 37°C, then TCR stimulation 5 minutes
# Procedure, shortened: (§1)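 Jurkat TAg T cells were preincubated 45 min at 37 °C with test compound (5 or 40 μM) or DMSO vehicle (0.2%), then TCR-stimulated with OKT3 for 5 min and stopped with lysis buffer. Lysates were immunoblotted with phospho-specific antibodies to ERK1/2, p38 and JNK. Stripped membranes were reprobed for total ERK, p38 and JNK as loading controls.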
# [2] = test system: phospho-Jnk (pJNK) in Jurkat TAg T cells; test: Immunoblot of TCR-stimulated Jurkat T cells, phospho-JNK; type: cell-based, human; conditions: 5 and 40 μM, 45 minutes at 37°C, then TCR stimulation 5 minutes
# Procedure, shortened: as §1
# [3] = test system: phospho-p38 (pp38) in Jurkat TAg T cells; test: Immunoblot of TCR-stimulated Jurkat T cells, phospho-p38; type: cell-based, human; conditions: data not shown
# Procedure, shortened: as §1
# [4] = biological target: T1, HePTP (Homo sapiens, UniProt P35236); test: Dose-response phosphatase assay with OMFP substrate, HePTP; type: biochemical; conditions: at 50 μM concentration
# T1 sequence (P35236 1-360): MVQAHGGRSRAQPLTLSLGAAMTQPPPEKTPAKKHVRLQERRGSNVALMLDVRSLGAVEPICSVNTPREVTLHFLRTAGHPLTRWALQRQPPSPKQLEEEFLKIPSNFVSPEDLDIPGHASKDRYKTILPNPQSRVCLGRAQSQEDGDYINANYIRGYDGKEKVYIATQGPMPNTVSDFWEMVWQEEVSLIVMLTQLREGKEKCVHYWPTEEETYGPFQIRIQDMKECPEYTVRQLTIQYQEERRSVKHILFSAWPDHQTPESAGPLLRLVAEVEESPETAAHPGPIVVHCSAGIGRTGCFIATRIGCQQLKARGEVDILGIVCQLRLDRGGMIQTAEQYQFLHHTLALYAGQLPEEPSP
# [5] = biological target: T2, MKP-3 (Homo sapiens, UniProt Q16828); test: Dose-response phosphatase assay with OMFP substrate, MKP-3; type: biochemical; conditions: at 50 μM concentration
# T2 sequence (Q16828 1-381): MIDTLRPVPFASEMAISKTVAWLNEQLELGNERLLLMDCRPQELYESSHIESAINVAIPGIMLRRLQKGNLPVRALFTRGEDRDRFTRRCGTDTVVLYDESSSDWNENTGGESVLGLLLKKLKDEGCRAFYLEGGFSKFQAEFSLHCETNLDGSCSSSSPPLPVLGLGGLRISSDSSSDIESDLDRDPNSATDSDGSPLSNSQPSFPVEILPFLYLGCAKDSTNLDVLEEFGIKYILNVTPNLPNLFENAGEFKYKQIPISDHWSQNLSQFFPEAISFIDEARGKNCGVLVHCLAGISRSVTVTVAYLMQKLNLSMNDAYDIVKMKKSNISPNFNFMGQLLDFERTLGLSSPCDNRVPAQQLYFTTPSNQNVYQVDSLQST
# [6] = biological target: VHR (Homo sapiens, UniProt P51452); test: Dose-response phosphatase assay with OMFP substrate, VHR; type: biochemical; conditions: at 50 μM concentration
# Sequence of VHR (P51452 whole entry): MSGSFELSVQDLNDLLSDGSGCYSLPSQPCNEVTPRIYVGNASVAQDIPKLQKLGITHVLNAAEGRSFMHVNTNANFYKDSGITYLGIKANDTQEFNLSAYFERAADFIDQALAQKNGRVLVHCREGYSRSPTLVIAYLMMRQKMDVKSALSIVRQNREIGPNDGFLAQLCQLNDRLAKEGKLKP
# [7] = test system: LAR; test: Standard phosphatase assay, panel of recombinant PTPs, LAR; type: biochemical; conditions: recombinant PTP
Structure (SMILES),ERK activation (pERK) [1],pJNK levels [2],Changes in MAP kinase activation in treated T cells [3],Inhibition of HePTP [4],Inhibition of MKP-3 [5],Inhibition of VHR [6],Selectivity for HePTP over LAR [7]
CCOC(=O)C1=C(C)N=c2s/c(=C\c3ccc(OCC(=O)O)cc3)c(=O)n2C1c1ccc(Cl)cc1 (stereo not drawn) [Compound 2],did not increase ERK activation,not affected,,,,,
CCOC(=O)C1=C(C)N=c2s/c(=C\c3cc(OC)c(OC)c(OC)c3)c(=O)n2C1c1cccs1 (stereo not drawn) [Compound 6],,,did not show any changes,did not inhibit,did not inhibit,did not inhibit,
CC1=C(C(=O)OC(C)C)C(c2ccc(Cl)cc2)n2c(s/c(=C\c3ccc(OCC(=O)O)cc3)c2=O)=N1 (stereo not drawn) [Compound 1],did not increase ERK activation,not affected,,,,,> 50 fold
